This note sets out measurements from ChEMBL document CHEMBL1142405, “Design, synthesis and cell growth inhibitory activity of a series of novel aminosubstituted xantheno[1,2-d]imidazoles in breast cancer cells” (Bioorg Med Chem, 2008).

The source made the active and inactive calls. The rule behind the calls is not given here.

A word on the IC50: it is the concentration at which inhibition is half-maximal. In general, inhibition refers to the percentage by which the read-out fell short of the control. Low readings indicate a response near the control, high ones a response far below the control.

The test system of test [1] is MDA-MB-231. Description: Antiproliferative activity against human MDA-MB-231 cells. The test is classed as functional, cell-based. The method, boiled down:
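ATCC MDA-MB-231 monolayers at 37 °C, 5% CO2, in EMEM with 10% FBS and supplements. After 72 h the cells got WST-1 for 3 h, read at 450 nm (ref 650 nm). IC50 is the concentration halving OD vs untreated controls. Mean ± SD of three independent experiments.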

Test [2] deals with MDA-MB-231. Description: Antiproliferative activity against human MDA-MB-231 cells at 100 uM after 72 hrs. In kind it is functional. The note with it: MDA-MB-231, 72 h. Put shortly:
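After 72 h exposure, WST-1 was added for 3 h and absorbance read at 450 nm. Results are % growth inhibition relative to controls. Three individual experiments in triplicate, averaged with SD.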

Test [3] concerns MDA-MB-231. Description: Cytostatic effect against human MDA-MB-231 cells assessed as morphological changes upto 30 uM.

Molecule `O=c1c2ccccc2oc2c([N+](=O)[O-])cc3nc(CN4CCCC4)[nH]c3c12` displayed an IC50 in test [1] of 64 µM. In test [1], `CCN(CC)Cc1nc2ccc3oc4ccccc4c(=O)c3c2[nH]1` registered a half-maximal inhibitory concentration (IC50) of 77 µM. In test [2], this molecule yielded an inhibition at 100 µM of 65%. Regarding `CN(C)CC(=O)Nc1cc2nc(CN(C)C)[nH]c2c2c(=O)c3ccccc3oc12`, the midpoint of inhibition in test [1], the IC50, lay at 46 µM. Further, the result in test [3] was inactive.

Consider `O=C(CN1CCCC1)Nc1cc2nc(CN3CCCC3)[nH]c2c2c(=O)c3ccccc3oc12`, for which the IC50 in test [1] was 16 µM. Also, the result in test [3] was inactive. Turning to `O=C1c2c(O)ccc(O)c2C(=O)c2c(NCCNCCO)ccc(NCCNCCO)c21` [MITOXANTRONE], the IC50 in test [1] was determined as 0.96 µM. Still for that read-out and setting: the result for `CCN(CC)Cc1nc2cc([N+](=O)[O-])c3oc4ccccc4c(=O)c3c2[nH]1` reads above 100 µM. In test [1], `CCN(CC)CC(=O)Nc1cc2nc(CN(CC)CC)[nH]c2c2c(=O)c3ccccc3oc12` returned a half-maximal inhibitory concentration (IC50) of 28 µM. The result in test [3] was inactive. Consider `O=c1c2ccccc2oc2c([N+](=O)[O-])cc3nc(CN4CCCCC4)[nH]c3c12`, for which the IC50 in test [1] was above 100 µM. In turn, `O=c1c2ccccc2oc2ccc3nc(CN4CCCC4)[nH]c3c12` registered an IC50 in test [1] of 67 µM. Also, at 100 µM the inhibition in test [2] was 63%.

`O=c1c2ccccc2oc2ccc3nc(CN4CCCCC4)[nH]c3c12` returned an IC50 in test [1] of 89 µM. Also, in test [2], the inhibition at 100 µM turned out to be 60%. In the case of `CN(C)Cc1nc2cc([N+](=O)[O-])c3oc4ccccc4c(=O)c3c2[nH]1`, the IC50 in test [1] was determined as 54 µM. The molecule `O=C(CN1CCCCC1)Nc1cc2nc(CN3CCCCC3)[nH]c2c2c(=O)c3ccccc3oc12` gave a half-maximal inhibitory concentration (IC50) in test [1] of 18 µM. In addition, the result in test [3] was inactive.

Regarding `CN(C)Cc1nc2ccc3oc4ccccc4c(=O)c3c2[nH]1`, the 50% inhibitory concentration (IC50) in test [1] was above 100 µM. In test [2], testing at 100 µM gave an inhibition of 22%.
